For 35 molecules, inhibition, IC50 and Activity results are on record in ChEMBL document CHEMBL1926513, “Synthesis of novel cinnamanilides as potential immunosuppressive agents” (Eur J Med Chem, 2012).

Activity calls are given as the source filed them. No cut-off for these calls is given here.

The nature of data set [1]: Immunosuppressive activity in BALB/c mouse splenocytes assessed as inhibition of CD3/CD28-induced cell proliferation at 5 ug/mL after 48 hrs by MTT assay. The format is functional. The conditions noted are these: Splenocyte. In a few lines:
(§1)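 Splenocytes from 6 to 8 week-old BALB/c mice (erythrocytes lysed with ammonium chloride, washed in PBS/2% FBS) plated at 5 × 10⁵ cells/well in RPMI 1640 with 10% FBS and antibiotics; CD3/CD28 co-stimulation with compound ([…] as printed for single-concentration screen, or a concentration series for IC50) for 48 h; survival by MTT.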
For orientation: Formazan colour is commonly taken as a measure of viable cells.

The nature of data set [2]: Immunosuppressive activity in BALB/c mouse splenocytes assessed as inhibition of CD3/CD28-induced cell proliferation after 48 hrs by MTT assay. The class given is functional, cell-based. The conditions noted are these: Splenocyte. In a few lines: as §1
Another data set has as its system Splenocyte. Description: Cytotoxicity against CD3/CD28-induced BALB/c mouse splenocytes at 1 to 10 ug/mL after 48 hrs by MTT assay. The format is functional, cell-based. In a few lines: (§2)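 Spleen cells from 6 to 8 week-old BALB/c mice, single-cell suspension, erythrocytes depleted with ammonium chloride, washed in PBS/2% FBS; 5 × 10⁵ cells/well in RPMI 1640 with 10% FBS, penicillin, streptomycin; unstimulated or CD3/CD28-co-stimulated cells exposed to varied compound concentrations for 48 h; viability by MTT. Compounds from DMSO stocks diluted in RPMI-1640/10% FBS.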

The nature of data set [3]: Cytotoxicity against BALB/c mouse splenocytes at 1 to 10 ug/mL after 48 hrs by MTT assay. The conditions noted are these: splenocyte. The format is cell-based. In short, it runs like this: as §2

What is called inhibition is the change of the read-out against control, counted positive when it falls. One may read the IC50 as the concentration needed to halve the response being measured. Turning to `CO/C(=C\c1ccccc1)C(=O)Nc1ccccc1`, in data set [1], the inhibition at 5 µg/mL was over 50%. Moreover, the IC50 in data set [2] came out at 15.2 µM.
On to `CO/C(=C\c1ccc(Cl)cc1)C(=O)Nc1ccc(C(C)C)cc1`, for which the inhibition at 5 µg/mL in data set [1] was under 50%.
`CO/C(=C\c1ccc(Br)cc1)C(=O)Nc1ccc(Br)cc1`: in data set [1], the inhibition at 5 µg/mL was under 50%.
In the case of `CO/C(=C\c1ccc(F)cc1)C(=O)Nc1ccc(Cl)cc1`, the inhibition at 5 µg/mL in data set [1] was over 50%. For the same molecule, the IC50 in data set [2] came out at 9.48 µM.
Consider `CO/C(=C\c1ccc(Cl)cc1)C(=O)Nc1ccc(Br)cc1`, for which the inhibition at 5 µg/mL in data set [1] was over 50%. Moreover, the IC50 in data set [2] was 11 µM.
In the case of `CO/C(=C\c1ccccc1)C(=O)Nc1ccc(OC)cc1`, the inhibition at 5 µg/mL in data set [1] was under 50%.
Turning to `CO/C(=C\c1ccc(OC)cc1)C(=O)Nc1ccc(Br)cc1`, the outcome with Splenocyte was Active. For the same molecule, the inhibition at 5 µg/mL in data set [1] is over 50%. Besides, in data set [3], the Activity entry is recorded as “Non-toxic”. The 50% inhibitory concentration (IC50) in data set [2] is 1.77 µM.
`CO/C(=C\c1ccc(Br)cc1)C(=O)Nc1ccc(F)cc1`: the inhibition at 5 µg/mL in data set [1] was under 50%.
For the molecule `CO/C(=C\c1ccc(Cl)cc1)C(=O)Nc1ccc(Cl)cc1`, in data set [1], the inhibition at 5 µg/mL was under 50%.
Same read-out and setting: the value for `CO/C(=C\c1ccc(OC)cc1)C(=O)Nc1ccc(C(C)C)cc1` was under 50%.
Still for that read-out and setting: the value for `CO/C(=C\c1ccc(Br)cc1)C(=O)Nc1ccc(OC)cc1` was under 50%; that for `CO/C(=C\c1ccc(F)cc1)C(=O)Nc1ccc(Br)cc1` was under 50%; that for `CO/C(=C\c1ccc(OC)cc1)C(=O)Nc1ccccc1` was under 50%.
With `CO/C(=C\c1ccccc1)C(=O)Nc1ccc(Br)cc1`, in data set [1], the inhibition at 5 µg/mL is under 50%.
For the molecule `CO/C(=C\c1ccc(Cl)cc1)C(=O)Nc1ccc(C)cc1`, the inhibition at 5 µg/mL in data set [1] is over 50%. Moreover, in data set [2], the half-inhibitory concentration (IC50) was found to be 12.7 µM.
Turning to `CO/C(=C\c1ccc(F)cc1)C(=O)Nc1ccc(F)cc1`, in data set [1], the inhibition at 5 µg/mL is under 50%.
Consider `CO/C(=C\c1ccccc1)C(=O)Nc1ccc(C)cc1`, for which the inhibition at 5 µg/mL in data set [1] was over 50%. Besides, in data set [2], the IC50 is 16.6 µM.
As to `CO/C(=C\c1ccc(F)cc1)C(=O)Nc1ccccc1`, the inhibition at 5 µg/mL in data set [1] is under 50%.
On to `CO/C(=C\c1ccc(Cl)cc1)C(=O)Nc1ccccc1`, for which, in data set [1], the inhibition at 5 µg/mL was under 50%.
For `CO/C(=C\c1ccc(OC)cc1)C(=O)Nc1ccc(C)cc1`, in the data set on Splenocyte, the outcome was Active. For the same molecule, the inhibition at 5 µg/mL in data set [1] is over 50%. In addition, the Activity entry in data set [3] is reported as “Non-toxic”. Moreover, in data set [2], the IC50 was 0.94 µM.
Turning to `CO/C(=C\c1ccc(OC)cc1)C(=O)Nc1ccc(Cl)cc1`, the inhibition at 5 µg/mL in data set [1] is over 50%. Moreover, the IC50 in data set [2] is 14.7 µM.
In the case of `CO/C(=C\c1ccc(F)cc1)C(=O)Nc1ccc(C)cc1`, in data set [1], the inhibition at 5 µg/mL is under 50%.
Take `CO/C(=C\c1ccc(Br)cc1)C(=O)Nc1ccccc1`: the inhibition at 5 µg/mL in data set [1] is under 50%.
With `CO/C(=C\c1ccc(Br)cc1)C(=O)Nc1ccc(C)cc1`, in data set [1], the inhibition at 5 µg/mL was over 50%. In addition, the IC50 in data set [2] turned out to be 12.9 µM.
Turning to `CO/C(=C\c1ccc(F)cc1)C(=O)Nc1ccc(C(C)C)cc1`, in the data set on Splenocyte, the result was Active. In addition, in data set [1], the inhibition at 5 µg/mL was over 50%. Further, the Activity entry in data set [3] is “Non-toxic”. Moreover, in data set [2], the 50% inhibitory concentration (IC50) was 4.66 µM.
For `CO/C(=C\c1ccc(F)cc1)C(=O)Nc1ccc(OC)cc1`, the inhibition at 5 µg/mL in data set [1] is over 50%. Moreover, the IC50 in data set [2] came out at 13.5 µM.
Take `CO/C(=C\c1ccc(Br)cc1)C(=O)Nc1ccc(C(C)C)cc1`: in data set [1], the inhibition at 5 µg/mL was under 50%.
For `CO/C(=C\c1ccc(Cl)cc1)C(=O)Nc1ccc(OC)cc1`, in data set [1], the inhibition at 5 µg/mL was under 50%.
For `CO/C(=C\c1ccc(OC)cc1)C(=O)Nc1ccc(OC)cc1`, in data set [1], the inhibition at 5 µg/mL is under 50%.
On to `CO/C(=C\c1ccccc1)C(=O)Nc1ccc(Cl)cc1`, for which the inhibition at 5 µg/mL in data set [1] was over 50%. Further, the IC50 in data set [2] came out at 17 µM.
Take `CO/C(=C\c1ccccc1)C(=O)Nc1ccc(F)cc1`: the inhibition at 5 µg/mL in data set [1] is over 50%. In data set [2], the IC50 was 4.94 µM.
With `CO/C(=C\c1ccc(Cl)cc1)C(=O)Nc1ccc(F)cc1`, the inhibition at 5 µg/mL in data set [1] was over 50%. Besides, the IC50 in data set [2] was 14 µM.
Take `CO/C(=C\c1ccccc1)C(=O)Nc1ccc(C(C)C)cc1`: the result in the data set with Splenocyte was Active. Also, the inhibition at 5 µg/mL in data set [1] is over 50%. Also, the Activity result in data set [3] is “Non-toxic”. Moreover, the IC50 in data set [2] is 3.46 µM.
For the molecule `CO/C(=C\c1ccc(OC)cc1)C(=O)Nc1ccc(F)cc1`, the inhibition at 5 µg/mL in data set [1] is under 50%.
As to `CO/C(=C\c1ccc(Br)cc1)C(=O)Nc1ccc(Cl)cc1`, the inhibition at 5 µg/mL in data set [1] is under 50%.
